Activity calls are given as the source filed them. No cut-off for these calls is given here.
Key:
[1] = target: Activin receptor type-1-like (Homo sapiens) (UniProt P37023); assay: Inhibition of ACVRL1 (unknown origin) assessed as remaining activity at 1 uM by Kinome scan method relative to control
In short: (§1)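 Active-site-dependent competition-binding (KINOMEscan) panel of 468 kinases, test compound at 1 μM (from a 10 mM DMSO stock). Read-out is ctrl% = (test signal − positive control signal)/(negative control signal − positive control signal) × 100. DMSO is the negative control (100%) and a control compound is the positive control (0%). Lower ctrl% means tighter binding.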

[2] = target: Serine/threonine-protein kinase DCLK1 (Homo sapiens) (UniProt O15075); assay: Inhibition of DCAMKL1 (unknown origin) assessed as remaining activity at 1 uM by Kinome scan method relative to control
In short: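 Active-site-dependent competition-binding assay (KINOMEscan) across a 468-kinase panel, with the inhibitor tested at 1 μM from a 10 mM DMSO stock. Read-out is ctrl% = (test signal − positive control)/(negative control − positive control) × 100. DMSO is the negative control (100%) and a control compound the positive control (0%). Lower ctrl% means tighter binding.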

[3] = target: Serine/threonine-protein kinase 17A (Homo sapiens) (UniProt Q9UEE5); assay: Inhibition of DRAK1 (unknown origin) assessed as remaining activity at 1 uM by Kinome scan method relative to control
[4] = system: Epidermal growth factor receptor (Homo sapiens), P00533 [L858R]; assay: Inhibition of EGFR L858R mutant (unknown origin) assessed as remaining activity at 1 uM by Kinome scan method relative to control
[5] = target: Receptor-type tyrosine-protein kinase FLT3 (Homo sapiens) (UniProt P36888); assay: Inhibition of FLT3 (unknown origin) assessed as remaining activity at 1 uM by Kinome scan method relative to control
[6] = target: Serine/threonine-protein kinase LATS1 (Homo sapiens) (UniProt O95835); assay: Inhibition of LATS1 (unknown origin) assessed as remaining activity at 1 uM by Kinome scan method relative to control
[7] = target: Tyrosine-protein kinase Lck (Homo sapiens) (UniProt P06239); assay: Inhibition of LCK (unknown origin) assessed as remaining activity at 1 uM by Kinome scan method relative to control
[8] = target: Mitogen-activated protein kinase kinase kinase kinase 3 (Homo sapiens) (UniProt Q8IVH8); assay: Inhibition of MAP4K3 (unknown origin) assessed as remaining activity at 1 uM by Kinome scan method relative to control
[9] = target: Serine/threonine-protein kinase mTOR (Homo sapiens) (UniProt P42345); assay: Inhibition of MTOR (unknown origin) assessed as remaining activity at 1 uM by Kinome scan method relative to control
[10] = target: Serine/threonine-protein kinase Nek7 (Homo sapiens) (UniProt Q8TDX7); assay: Inhibition of NEK7 (unknown origin) assessed as remaining activity at 1 uM by Kinome scan method relative to control
[11] = target: Serine/threonine-protein kinase PAK 1 (Homo sapiens) (UniProt Q13153); assay: Inhibition of PAK1 (unknown origin) assessed as remaining activity at 1 uM by Kinome scan method relative to control
[12] = target: Cyclin-dependent kinase 17 (Homo sapiens) (UniProt Q00537); assay: Inhibition of PCTK2 (unknown origin) assessed as remaining activity at 1 uM by Kinome scan method relative to control
[13] = target: Serine/threonine-protein kinase PLK4 (Homo sapiens) (UniProt O00444); assay: Inhibition of PLK4 (unknown origin) assessed as remaining activity at 1 uM by Kinome scan method relative to control
[14] = target: Protein-tyrosine kinase 2-beta (Homo sapiens) (UniProt Q14289); assay: Inhibition of PYK2 (unknown origin) assessed as remaining activity at 1 uM by Kinome scan method relative to control
[15] = target: Ribosomal protein S6 kinase alpha-3 (Homo sapiens) (UniProt P51812); assay: Inhibition of C-terminal kinase domain RSK2 (unknown origin) assessed as remaining activity at 1 uM by Kinome scan method relative to control; in short: as §1
[16] = target: Serine/threonine-protein kinase tousled-like 1 (Homo sapiens) (UniProt Q9UKI8); assay: Inhibition of TLK1 (unknown origin) assessed as remaining activity at 1 uM by Kinome scan method relative to control
[17] = target: TRAF2 and NCK-interacting protein kinase (Homo sapiens) (UniProt Q9UKE5); assay: Inhibition of TNIK (unknown origin) assessed as remaining activity at 1 uM by Kinome scan method relative to control
[18] = target: Mitogen-activated protein kinase kinase kinase 20 (Homo sapiens) (UniProt Q9NYL2); assay: Inhibition of ZAK (unknown origin) assessed as remaining activity at 1 uM by Kinome scan method relative to control
[19] = target: T1, Serine/threonine-protein kinase 3 (Homo sapiens, UniProt Q13188); assay: Binding affinity to MST2 (unknown origin) assessed as dissociation constant
T1 sequence (Q13188 whole entry): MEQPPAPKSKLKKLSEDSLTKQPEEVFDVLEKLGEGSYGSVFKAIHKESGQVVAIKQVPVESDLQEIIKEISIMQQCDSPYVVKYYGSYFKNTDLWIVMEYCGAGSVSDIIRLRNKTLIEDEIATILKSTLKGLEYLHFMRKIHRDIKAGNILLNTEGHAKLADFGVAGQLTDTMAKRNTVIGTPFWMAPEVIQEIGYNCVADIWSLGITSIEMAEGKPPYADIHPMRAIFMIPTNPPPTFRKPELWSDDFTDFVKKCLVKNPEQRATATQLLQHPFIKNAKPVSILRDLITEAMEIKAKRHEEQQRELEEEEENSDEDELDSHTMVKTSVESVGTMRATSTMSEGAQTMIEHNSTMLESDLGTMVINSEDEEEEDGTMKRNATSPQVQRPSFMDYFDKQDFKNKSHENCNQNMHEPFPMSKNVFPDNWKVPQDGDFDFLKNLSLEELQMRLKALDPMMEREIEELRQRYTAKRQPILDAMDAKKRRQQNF

[20] = system: HepG2; assay: Induction of apoptosis in human HepG2 cells assessed as late apoptosis cells at 3 uM by annexinV staining (Rvb =0.84 %); format: functional
[21] = Acute toxicity in wild-type mouse assessed as low level in oval cell expansion by at 1 mg/kg,ip administrated daily for 2 months by immunohistochemical staining; format: organism-based; settings: in vivo, 1460 h
[22] = system: Mus musculus; assay: Anti-colitis activity against DSS-induced mouse assessed as high Ki67-positive proliferating cells at 1 mg/kg, ip administrated daily for 8 days by IHC staining; format: functional, organism-based; settings: Colon, time 8.0 day
In short: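 Wild-type mice received oral DSS for 7 days with vehicle or 1 mg/kg daily. Colon sections were stained by IHC for YAP, BrdU and Ki67, and positive cells were quantified per animal. Means ± SD, n = 10, Student's t test.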

[23] = system: Mus musculus; assay: Protection against duct ligation-induced mouse assessed as low level in collagen deposition at 1 mg/kg, ip administration daily for 10 days by Sirius Red staining; format: functional, organism-based; settings: Liver, time 10.0 day

Sequence of TRAF2 and NCK-interacting protein kinase (Homo sapiens) (Q9UKE5 whole entry, looked up): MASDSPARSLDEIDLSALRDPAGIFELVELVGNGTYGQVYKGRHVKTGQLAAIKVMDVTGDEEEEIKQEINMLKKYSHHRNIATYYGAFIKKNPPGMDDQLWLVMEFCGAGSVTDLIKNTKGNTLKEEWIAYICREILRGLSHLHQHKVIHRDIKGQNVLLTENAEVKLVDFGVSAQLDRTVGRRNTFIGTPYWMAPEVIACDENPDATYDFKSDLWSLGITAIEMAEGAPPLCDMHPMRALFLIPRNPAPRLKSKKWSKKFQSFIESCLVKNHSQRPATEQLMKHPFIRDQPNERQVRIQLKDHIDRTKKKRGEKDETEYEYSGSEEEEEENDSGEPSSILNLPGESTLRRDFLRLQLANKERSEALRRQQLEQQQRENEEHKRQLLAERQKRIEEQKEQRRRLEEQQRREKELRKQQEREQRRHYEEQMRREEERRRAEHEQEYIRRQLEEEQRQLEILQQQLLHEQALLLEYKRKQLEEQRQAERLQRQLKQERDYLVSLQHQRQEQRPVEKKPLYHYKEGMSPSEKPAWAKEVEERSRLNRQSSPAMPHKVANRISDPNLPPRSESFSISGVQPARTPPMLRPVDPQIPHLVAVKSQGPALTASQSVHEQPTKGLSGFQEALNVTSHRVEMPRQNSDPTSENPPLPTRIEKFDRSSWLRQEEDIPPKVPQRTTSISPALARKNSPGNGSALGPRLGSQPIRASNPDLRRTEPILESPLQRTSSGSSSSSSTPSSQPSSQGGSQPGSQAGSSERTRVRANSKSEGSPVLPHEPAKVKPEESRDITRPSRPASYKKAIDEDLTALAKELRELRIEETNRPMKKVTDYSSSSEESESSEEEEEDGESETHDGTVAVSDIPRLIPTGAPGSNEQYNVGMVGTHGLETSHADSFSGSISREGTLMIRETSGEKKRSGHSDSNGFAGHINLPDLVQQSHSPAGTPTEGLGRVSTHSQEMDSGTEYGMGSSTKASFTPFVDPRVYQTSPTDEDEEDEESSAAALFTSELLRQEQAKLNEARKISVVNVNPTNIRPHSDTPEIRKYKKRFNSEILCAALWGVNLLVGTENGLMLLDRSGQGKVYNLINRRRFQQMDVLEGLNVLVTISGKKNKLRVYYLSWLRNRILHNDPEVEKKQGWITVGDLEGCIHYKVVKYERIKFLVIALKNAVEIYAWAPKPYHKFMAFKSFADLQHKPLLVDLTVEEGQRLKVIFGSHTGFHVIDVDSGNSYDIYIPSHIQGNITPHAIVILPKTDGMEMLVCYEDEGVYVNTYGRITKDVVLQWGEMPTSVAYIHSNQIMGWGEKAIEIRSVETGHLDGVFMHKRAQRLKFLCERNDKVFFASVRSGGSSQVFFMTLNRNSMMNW
Sequence of Receptor-type tyrosine-protein kinase FLT3 (Homo sapiens) (P36888 whole entry): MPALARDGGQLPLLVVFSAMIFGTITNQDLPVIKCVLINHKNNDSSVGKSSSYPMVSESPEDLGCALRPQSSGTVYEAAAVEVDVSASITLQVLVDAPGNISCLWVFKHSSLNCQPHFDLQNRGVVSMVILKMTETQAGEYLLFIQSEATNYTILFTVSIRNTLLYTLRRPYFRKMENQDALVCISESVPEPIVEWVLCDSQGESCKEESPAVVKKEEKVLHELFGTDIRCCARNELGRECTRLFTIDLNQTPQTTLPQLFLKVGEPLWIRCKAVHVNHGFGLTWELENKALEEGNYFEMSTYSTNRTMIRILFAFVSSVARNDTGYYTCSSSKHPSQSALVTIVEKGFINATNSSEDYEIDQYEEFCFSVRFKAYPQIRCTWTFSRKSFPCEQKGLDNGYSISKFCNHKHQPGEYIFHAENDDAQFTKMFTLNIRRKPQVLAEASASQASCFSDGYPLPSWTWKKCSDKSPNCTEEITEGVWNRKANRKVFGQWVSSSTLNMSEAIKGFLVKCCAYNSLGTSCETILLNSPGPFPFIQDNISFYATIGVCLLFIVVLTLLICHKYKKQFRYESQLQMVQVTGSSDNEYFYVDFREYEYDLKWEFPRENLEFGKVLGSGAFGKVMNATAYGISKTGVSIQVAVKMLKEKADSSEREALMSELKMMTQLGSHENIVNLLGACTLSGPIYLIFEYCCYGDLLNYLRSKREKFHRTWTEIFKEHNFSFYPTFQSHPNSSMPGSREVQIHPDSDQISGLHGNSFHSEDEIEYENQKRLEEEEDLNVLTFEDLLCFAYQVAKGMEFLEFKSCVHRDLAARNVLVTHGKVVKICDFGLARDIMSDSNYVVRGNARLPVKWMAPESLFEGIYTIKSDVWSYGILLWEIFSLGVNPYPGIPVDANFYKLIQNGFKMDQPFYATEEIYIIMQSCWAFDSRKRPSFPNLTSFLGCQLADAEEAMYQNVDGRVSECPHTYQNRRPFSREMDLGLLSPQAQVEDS
Sequence of Cyclin-dependent kinase 17 (Homo sapiens) (Q00537 whole entry, looked up): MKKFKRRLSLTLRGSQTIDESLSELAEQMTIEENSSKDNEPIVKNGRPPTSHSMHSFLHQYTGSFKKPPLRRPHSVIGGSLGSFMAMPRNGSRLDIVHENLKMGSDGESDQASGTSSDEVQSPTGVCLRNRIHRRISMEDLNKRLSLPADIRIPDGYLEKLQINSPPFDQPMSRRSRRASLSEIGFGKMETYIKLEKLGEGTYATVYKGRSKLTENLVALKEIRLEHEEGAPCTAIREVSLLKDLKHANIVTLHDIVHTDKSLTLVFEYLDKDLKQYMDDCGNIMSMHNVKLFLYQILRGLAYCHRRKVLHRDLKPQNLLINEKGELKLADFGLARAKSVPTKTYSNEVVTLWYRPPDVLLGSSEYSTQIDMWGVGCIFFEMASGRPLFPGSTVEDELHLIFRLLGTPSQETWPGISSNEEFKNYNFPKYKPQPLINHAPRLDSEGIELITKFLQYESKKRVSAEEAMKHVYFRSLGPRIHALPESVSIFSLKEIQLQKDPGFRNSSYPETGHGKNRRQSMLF
Sequence of Tyrosine-protein kinase Lck (Homo sapiens) (P06239 2-509 limits assumed): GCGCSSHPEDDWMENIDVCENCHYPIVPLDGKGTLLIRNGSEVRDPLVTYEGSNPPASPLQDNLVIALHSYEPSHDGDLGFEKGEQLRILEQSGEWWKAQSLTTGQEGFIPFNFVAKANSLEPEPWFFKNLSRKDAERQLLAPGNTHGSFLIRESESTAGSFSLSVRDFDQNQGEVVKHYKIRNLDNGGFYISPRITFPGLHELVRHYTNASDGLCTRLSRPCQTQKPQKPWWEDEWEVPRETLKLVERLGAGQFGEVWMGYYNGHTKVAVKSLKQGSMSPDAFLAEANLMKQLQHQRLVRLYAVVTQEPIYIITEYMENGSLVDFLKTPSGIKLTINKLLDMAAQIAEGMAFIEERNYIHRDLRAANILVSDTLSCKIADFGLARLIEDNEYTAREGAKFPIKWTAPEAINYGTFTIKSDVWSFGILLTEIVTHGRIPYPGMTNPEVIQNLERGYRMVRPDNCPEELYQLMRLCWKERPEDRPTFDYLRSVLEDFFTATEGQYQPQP
Sequence of Serine/threonine-protein kinase LATS1 (Homo sapiens) (O95835 whole entry): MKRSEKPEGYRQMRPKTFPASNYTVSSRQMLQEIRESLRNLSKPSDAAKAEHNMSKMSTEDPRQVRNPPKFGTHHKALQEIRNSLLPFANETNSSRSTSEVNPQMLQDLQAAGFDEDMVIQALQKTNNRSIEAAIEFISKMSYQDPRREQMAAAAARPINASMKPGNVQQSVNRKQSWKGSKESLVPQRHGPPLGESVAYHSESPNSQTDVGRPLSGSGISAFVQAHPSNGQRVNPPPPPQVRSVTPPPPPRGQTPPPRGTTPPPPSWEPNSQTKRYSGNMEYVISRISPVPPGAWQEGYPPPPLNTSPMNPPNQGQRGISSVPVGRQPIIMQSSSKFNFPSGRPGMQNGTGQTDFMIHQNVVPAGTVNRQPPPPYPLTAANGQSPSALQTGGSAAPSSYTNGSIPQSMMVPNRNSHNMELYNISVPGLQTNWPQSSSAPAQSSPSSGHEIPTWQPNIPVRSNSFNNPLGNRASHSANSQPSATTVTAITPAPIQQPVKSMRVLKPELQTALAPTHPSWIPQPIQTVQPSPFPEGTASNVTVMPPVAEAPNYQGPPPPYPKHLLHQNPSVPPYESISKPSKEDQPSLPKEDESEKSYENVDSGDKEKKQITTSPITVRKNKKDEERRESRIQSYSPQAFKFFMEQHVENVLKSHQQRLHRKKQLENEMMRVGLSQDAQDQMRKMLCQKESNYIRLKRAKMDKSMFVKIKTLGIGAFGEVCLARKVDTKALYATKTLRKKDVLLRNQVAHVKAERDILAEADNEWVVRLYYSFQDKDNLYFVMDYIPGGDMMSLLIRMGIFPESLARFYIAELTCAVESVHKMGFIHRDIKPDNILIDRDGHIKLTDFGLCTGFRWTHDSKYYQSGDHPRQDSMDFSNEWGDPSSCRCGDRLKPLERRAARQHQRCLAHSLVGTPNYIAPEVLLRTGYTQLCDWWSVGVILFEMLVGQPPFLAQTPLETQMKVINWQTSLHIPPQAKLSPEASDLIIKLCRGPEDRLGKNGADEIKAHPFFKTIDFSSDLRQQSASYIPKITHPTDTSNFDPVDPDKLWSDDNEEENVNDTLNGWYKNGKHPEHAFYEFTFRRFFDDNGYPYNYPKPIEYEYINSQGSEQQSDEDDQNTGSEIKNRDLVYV
Sequence of Serine/threonine-protein kinase Nek7 (Homo sapiens) (Q8TDX7 whole entry, looked up): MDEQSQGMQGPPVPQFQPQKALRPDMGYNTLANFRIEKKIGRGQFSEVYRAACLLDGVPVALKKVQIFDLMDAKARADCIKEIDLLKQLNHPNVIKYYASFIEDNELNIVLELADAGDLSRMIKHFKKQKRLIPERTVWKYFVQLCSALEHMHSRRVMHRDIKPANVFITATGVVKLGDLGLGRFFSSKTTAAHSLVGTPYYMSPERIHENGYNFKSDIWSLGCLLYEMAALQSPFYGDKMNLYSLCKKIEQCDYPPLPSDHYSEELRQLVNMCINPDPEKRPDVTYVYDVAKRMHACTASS

Compound `CN1C(=O)c2sccc2N(C)c2nc(Nc3ccc(S(N)(=O)=O)cc3)ncc21` has an Activity [1] of 100%, an Activity [2] of 8.3% and an Activity [3] of 100%. It also gave an Activity [4] of 100%, an Activity [5] of 100% and an Activity [6] of 100%. The Activity [7] was 100%, the Activity [8] was 100% and the Activity [9] was 84%. It also gave an Activity [10] of 88%, an Activity [11] of 100% and an Activity [12] of 86%. For the same compound, the Activity [13] was 14%, the Activity [14] was 98% and the Activity [15] was 66%. It also gave an Activity [16] of 100%, an Activity [17] of 71% and an Activity [18] of 82%. The Kd [19] was 11 nM, the Activity [20] was 0.96% and the Activity [21] was “Toxic”. For the same compound, the Activity [22] was “Active” and the Activity [23] was “Active”.

Reference: ChEMBL document CHEMBL5705905, “Pharmacological targeting of kinases MST1 and MST2 augments tissue repair and regeneration” (Sci Transl Med, 2016)
